The results in this text go back to ChEMBL document CHEMBL1127827, “In vivo inhibition of cathepsin B by peptidyl (acyloxy)methyl ketones” (J Med Chem, 1994).

Each structure is given as a SMILES string.

Series [1] deals with Rattus norvegicus. The experiment in a line: Percentage of control was measured on rat liver cathepsin B by a single intraperitoneal dose of 10 mg/kg. It counts as functional. The essentials:
(§1)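 Female Lewis rats, single intraperitoneal dose as CMC suspension; livers removed 4-5 h postdose, frozen homogenate supernatant assayed fluorimetrically with Z-Arg-Arg-NMec in 0.1 M KH2PO4 pH 6.0, 1 mM EDTA, 1 mM DTT, 37 °C 30 min; protein-normalized activity as % of CMC control; two dilutions in triplicate per animal, 4-5 animals per group.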

A further series addresses Cathepsin B (Bos taurus) (UniProt P07688). Put plainly: Rate of cathepsin B inactivation in vitro in bovine spleen. The class given is tissue-based. The essentials:
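Purified bovine spleen cathepsin B; continuous fluorometric assay in 0.1 M potassium phosphate, 1.25 mM EDTA, 1 mM dithiothreitol, pH 6.0, 25 °C; second-order inactivation rate constant k/K (M-1 s-1) determined.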

Series [2] relates to Rattus norvegicus. The experiment in a line: Percentage of control was measured on rat liver cathepsin B by a single oral dose of 50 mg/kg. It counts as functional. The essentials:
(§2)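 Rats dosed once by gavage with compound suspended in CMC; livers taken 4-5 h postdose, frozen, homogenized and centrifuged; supernatant cathepsin B activity read with Z-Arg-Arg-NMec at pH 6.0, 37 °C, 30 min, quenched with chloroacetate/acetate pH 4.3; specific activity given as % of vehicle control, two dilutions in triplicate, 4-5 animals per group.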

A short description of series [3]: Half-life measured in in vitro Cathepsin B assay in human plasma. It counts as ADME, cell-free.
Series [4] deals with Rattus norvegicus. The experiment in a line: ED50 value was determined for rat heart at 20h postdose by subcutaneous administration. It counts as functional. To be noted: sc. The essentials: (§3)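 Female Lewis rats (150-200 g, usually four per group), single subcutaneous dose suspended in CMC; heart, liver or skeletal muscle harvested 20 h postdose, frozen in liquid nitrogen, homogenized, clarified at 15000g. Cathepsin B measured as Z-Arg-Arg-NMec (20 μM solution) hydrolysis, pH 6.0, 37 °C 30 min, fluorescence ex 340/em 460; specific activity as % of vehicle control; ED50 from dose-response.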

The subject of series [5] is Rattus norvegicus. The experiment in a line: ED50 value was determined for rat liver at 20h postdose by subcutaneous administration. The class given is functional. The conditions noted are these: sc. The essentials: as §3
The test system of series [6] is Rattus norvegicus. Put plainly: ED50 value was determined for rat skeletal muscle at 20h postdose by subcutaneous administration. It counts as functional. To be noted: Muscle tissue, sc. The essentials: as §3
A short description of series [7]: Half-life measured in rat plasma.
Series [8] relates to Rattus norvegicus. Put plainly: Percent inhibition was measured on rat liver cathepsin B by a single subcutaneous dose of 20 mg/kg.
Series [9] deals with Rattus norvegicus. Put plainly: Percent inhibition was measured on rat heart cathepsin B by a single subcutaneous dose of 20 mg/kg.
The subject of series [10] is Rattus norvegicus. Put plainly: Percent inhibition was measured on rat spleen cathepsin B by a single subcutaneous dose of 20 mg/kg.
The subject of series [11] is Rattus norvegicus. Put plainly: Percent inhibition was measured on rat pancreas cathepsin B by a single subcutaneous dose of 20 mg/kg.
Series [12] deals with Rattus norvegicus. The experiment in a line: Percent inhibition was measured on rat skeletal tissue cathepsin B by a single subcutaneous dose of 20 mg/kg.
For series [13], the system named is Rattus norvegicus. Put plainly: Percentage of control was measured on rat liver cathepsin B by a single intraperitoneal dose.(dose =10 mg/kg). It counts as functional. The essentials: as §1
Series [14] has as its system Rattus norvegicus. Put plainly: Percentage of control was measured on rat liver cathepsin B by a single oral dose.(dose =50 mg/kg). The class given is functional. The essentials: as §2
The test system of series [15] is Rattus norvegicus. Put plainly: Percentage of control was measured on rat liver cathepsin B by a single intraperitoneal dose.(dose =100 mg/kg). It counts as functional. The essentials:
as §1

Series [16] deals with Rattus norvegicus. The experiment in a line: Percentage of control was measured on rat liver cathepsin B by a single oral dose.(dose =100 mg/kg). The class given is functional. The essentials:
as §2

Consider `CC(C)C[C@H](NC(=O)[C@H]1O[C@@H]1C(=O)O)C(=O)NCCCCN=C(N)N` [E-64], for which the Control in the series with Rattus norvegicus [1] worked out at 24%.

On to `COc1ccc(C[C@H](NC(=O)OCc2ccccc2)C(=O)N[C@@H](CCCCN)C(=O)COC(=O)c2c(C)cc(C)cc2C)cc1.O=C(O)C(F)(F)F`, for which the k/K at Cathepsin B (Bos taurus) stood at 170000 M⁻¹ s⁻¹. This compound gave a Control in the series with Rattus norvegicus [2] of 30%.

Consider `Cc1cc(C)c(C(=O)OCC(=O)CNC(=O)[C@H](Cc2ccccc2)NC(=O)CCC(=O)O)c(C)c1`, for which the k/K at Cathepsin B (Bos taurus) turned out to be 700 M⁻¹ s⁻¹. The same compound returned a Control with Rattus norvegicus [2] of 49%.

Usually half-life stands for the time needed for the level to fall by half in the phase considered. The term ED50 denotes the midpoint of the dose-response relation. A lower ED50 goes with greater potency. As for `Cc1cc(C)c(C(=O)OCC(=O)[C@H](CCCCN)NC(=O)[C@H](Cc2ccccc2)NC(=O)OCc2ccccc2)c(C)c1.Cl`, the results for the half-life in series [3] and in series [7] were more than 1980 min and 96 min, respectively. The k/K on Cathepsin B (Bos taurus) came to 230000 M⁻¹ s⁻¹. Further, the Control with Rattus norvegicus [1] came to 4%; in the series on Rattus norvegicus [2], 11%. In addition, the results for the ED50 in the series on Rattus norvegicus [4], with Rattus norvegicus [5] and in the series on Rattus norvegicus [6] were approximately 0.1 mg/kg, 2.4 mg/kg and 1 mg/kg, respectively. Besides, the Inhibition % was found to be 96% in the series on Rattus norvegicus [8]; 94% in the series with Rattus norvegicus [9]; 98% in the series on Rattus norvegicus [10]; 96% in the series with Rattus norvegicus [11]; 72% with Rattus norvegicus [12].

Take `CC(NC(=O)[C@H](Cc1ccccc1)NC(=O)OCc1ccccc1)C(=O)CF` (some centres not stated): the k/K on Cathepsin B (Bos taurus) was determined as 21000 M⁻¹ s⁻¹. Besides, in the series with Rattus norvegicus [2], the Control was 7%.

As for `Cc1cc(C)c(C(=O)OCC(=O)[C@@H](C)NC(=O)[C@H](Cc2ccccc2)NC(=O)c2ccc(C(=O)NS(=O)(=O)c3ccccc3)cc2)c(C)c1`, on Cathepsin B (Bos taurus), the k/K was determined as 2500 M⁻¹ s⁻¹. Also, the Control with Rattus norvegicus [13] was 68%; with Rattus norvegicus [14] it was 62%.

`Cc1c(C)c(C(=O)OCC(=O)[C@H](C)NC(=O)[C@H](Cc2ccccc2)NC(=O)OCc2ccccc2)c(C)c(C)c1C(=O)O` had a k/K at Cathepsin B (Bos taurus) of 63000 M⁻¹ s⁻¹. Further, the Control in the series on Rattus norvegicus [1] is on record as 53%; in the series on Rattus norvegicus [2], 79%.

For `Cc1cc(C)c(C(=O)OCC(=O)CNC(=O)[C@H](Cc2ccccc2)NC(=O)OCc2ccccc2)c(C)c1`, the k/K on Cathepsin B (Bos taurus) turned out to be 9900 M⁻¹ s⁻¹. Moreover, the Control in the series on Rattus norvegicus [14] is recorded as 29%.

`Cc1cc(C)c(C(=O)OCC(=O)[C@@H](C)NC(=O)[C@H](Cc2ccccc2)NC(=O)CCC(=O)O)c(C)c1` returned a k/K on Cathepsin B (Bos taurus) of 1000 M⁻¹ s⁻¹. For the same compound, the Control in the series on Rattus norvegicus [13] was 23%; in the series with Rattus norvegicus [14] it was 31%.

In turn, `COC(=O)CCC(=O)N[C@@H](Cc1ccccc1)C(=O)N[C@H](C)C(=O)COC(=O)c1c(C)cc(C)cc1C` registered a k/K on Cathepsin B (Bos taurus) of 4000 M⁻¹ s⁻¹. Further, the Control in the series on Rattus norvegicus [13] amounted to 38%; in the series with Rattus norvegicus [14], 50%.

In the case of `Cc1cc(C)c(C(=O)OCC(=O)[C@@H](C)NC(=O)[C@H](Cc2ccccc2)NC(=O)OCc2ccccc2)c(C)c1`, the k/K at Cathepsin B (Bos taurus) worked out at 14000 M⁻¹ s⁻¹. Further, the results for the Control in the series on Rattus norvegicus [15] and with Rattus norvegicus [16] were 69% and 78%, respectively.
